Measured values published in ChEMBL document CHEMBL2163244, “Structure-guided design, synthesis and biological evaluation of novel DNA ligase inhibitors with in vitro and in vivo anti-staphylococcal activity” (Bioorg Med Chem Lett, 2012).
Values after ≈ are worked out from the molar mass of the structure shown. Active and inactive are the calls of the source. The rule behind the calls is not given here.

How the values were obtained:
[1] = test system: Haemophilus influenzae; assay: Antibacterial activity against wild type Haemophilus influenzae A921 by CLSI dilution method; format: functional
[2] = target: T1, Dihydrofolate reductase (Homo sapiens) (UniProt P00374); assay: Inhibition of human DHFR
T1 sequence (whole entry): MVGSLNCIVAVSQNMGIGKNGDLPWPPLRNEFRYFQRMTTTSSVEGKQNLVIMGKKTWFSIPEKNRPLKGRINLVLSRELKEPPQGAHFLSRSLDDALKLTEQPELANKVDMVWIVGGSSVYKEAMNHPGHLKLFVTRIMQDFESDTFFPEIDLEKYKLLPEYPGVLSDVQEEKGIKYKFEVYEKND

[3] = test system: Staphylococcus aureus; assay: Antibacterial activity against wild type Staphylococcus aureus ATCC 29213 by CLSI dilution method; format: functional
[4] = Inhibition of Escherichia coli NAD-dependent DNA ligase
[5] = test system: Escherichia coli; assay: Antibacterial activity against tolC/rfaC-deficient Escherichia coli harboring ligA251 mutant; format: functional
Summary of the method: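 MIC read-out. The E. coli strain carries only the ligA251 allele (L15F exchange), which gives more than 20-fold reduced ligation activity and sensitizes it to LigA inhibitors.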

[6] = Inhibition of Streptococcus pneumoniae NAD-dependent DNA ligase assessed as equilibrium dissociation constant
[7] = target: DNA ligase 1 (Homo sapiens) (UniProt P18858); assay: Inhibition of human DNA Ligase 1
[8] = test system: Streptococcus pneumoniae; assay: Antibacterial activity against wild type Streptococcus pneumoniae A-216 by CLSI dilution method; format: functional
[9] = test system: Escherichia coli; assay: Antibacterial activity against tolC/rfaC-deficient Escherichia coli; format: functional

Sequence of DNA ligase 1 (Homo sapiens) (P18858 whole entry): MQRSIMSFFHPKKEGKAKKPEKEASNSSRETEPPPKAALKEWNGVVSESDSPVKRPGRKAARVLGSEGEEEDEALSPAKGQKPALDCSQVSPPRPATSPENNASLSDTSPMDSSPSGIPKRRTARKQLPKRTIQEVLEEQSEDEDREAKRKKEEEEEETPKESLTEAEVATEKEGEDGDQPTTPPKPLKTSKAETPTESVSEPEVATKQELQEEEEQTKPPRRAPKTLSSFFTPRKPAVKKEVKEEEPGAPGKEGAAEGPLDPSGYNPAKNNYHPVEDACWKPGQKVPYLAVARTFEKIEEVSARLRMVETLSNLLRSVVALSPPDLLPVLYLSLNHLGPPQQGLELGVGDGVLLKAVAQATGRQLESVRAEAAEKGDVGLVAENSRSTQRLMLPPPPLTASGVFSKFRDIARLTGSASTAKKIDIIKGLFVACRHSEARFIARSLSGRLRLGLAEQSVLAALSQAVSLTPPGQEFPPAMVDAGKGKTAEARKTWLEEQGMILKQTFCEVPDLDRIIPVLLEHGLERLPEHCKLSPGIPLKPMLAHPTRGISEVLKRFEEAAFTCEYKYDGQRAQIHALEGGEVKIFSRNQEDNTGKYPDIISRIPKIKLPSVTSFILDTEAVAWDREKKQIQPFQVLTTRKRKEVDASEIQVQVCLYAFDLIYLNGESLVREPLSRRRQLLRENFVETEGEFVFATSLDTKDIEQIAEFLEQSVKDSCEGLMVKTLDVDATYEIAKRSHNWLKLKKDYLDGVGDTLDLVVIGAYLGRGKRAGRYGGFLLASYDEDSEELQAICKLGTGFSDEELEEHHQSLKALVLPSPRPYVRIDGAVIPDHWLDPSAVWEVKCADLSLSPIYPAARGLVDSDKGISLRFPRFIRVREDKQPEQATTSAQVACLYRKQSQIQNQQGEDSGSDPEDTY

Compound | MIC [1] | inhibition [2] | MIC [3] | IC50 [4] | MIC [5] | Kd [6] | inhibition [7] | MIC [8] | MIC [9]
NC(=O)c1cc2c(N3CC(O)C3)c(Br)c(C(F)(F)F)nc2nc1N | 4 µg/mL (≈ 9.85 µM) | inactive | 16 µg/mL (≈ 39.4 µM) | 500 nM | 0.125 µg/mL (≈ 0.308 µM) | 43 nM | inactive | > 16 µg/mL | 4 µg/mL (≈ 9.85 µM)
C=CCc1c(Cl)nc2nc(N)c(C(N)=O)cc2c1C | 4 µg/mL (≈ 14.5 µM) | inactive | 8 µg/mL (≈ 28.9 µM) | 800 nM | 0.125 µg/mL (≈ 0.452 µM) | 116 nM | inactive | > 16 µg/mL | 8 µg/mL (≈ 28.9 µM)
CC(C)(OCc1ccccc1)c1nc2nc(N)c(C(N)=O)cc2cc1Br | > 16 µg/mL | inactive | > 16 µg/mL | > 5000 nM | 8 µg/mL (≈ 19.3 µM) | 4310 nM | inactive | > 16 µg/mL | > 16 µg/mL
C=Cc1cc2cc(C(N)=O)c(N)nc2nc1C(F)(F)F | 1 µg/mL (≈ 3.54 µM) | inactive | 2 µg/mL (≈ 7.09 µM) | 400 nM | 0.125 µg/mL (≈ 0.443 µM) | 89 nM | inactive | > 16 µg/mL | 8 µg/mL (≈ 28.3 µM)
NC(=O)c1cc2cc(CO)c(C(F)(F)F)nc2nc1N | 2 µg/mL (≈ 6.99 µM) | inactive | > 16 µg/mL | 500 nM | 2 µg/mL (≈ 6.99 µM) | 389 nM | inactive | > 16 µg/mL | > 16 µg/mL
NC(=O)c1cc2c(N3CC[C@@H](O)C3)c(Br)c(C(F)(F)F)nc2nc1N | 8 µg/mL (≈ 19 µM) | inactive | 8 µg/mL (≈ 19 µM) | 700 nM | 0.125 µg/mL (≈ 0.297 µM) | 31 nM | inactive | 8 µg/mL (≈ 19 µM) | 4 µg/mL (≈ 9.52 µM)
NCc1cc(C(F)(F)F)nc2nc(N)c(C(N)=O)cc12 | 4 µg/mL (≈ 14 µM) | inactive | > 16 µg/mL | 2500 nM | 1 µg/mL (≈ 3.51 µM) | 102 nM | inactive | > 16 µg/mL | > 16 µg/mL
COCCc1cc(C(F)(F)F)nc2nc(N)c(C(N)=O)cc12 | 4 µg/mL (≈ 12.7 µM) | inactive | > 16 µg/mL | 10000 nM | 2 µg/mL (≈ 6.36 µM) | 458 nM | inactive | > 16 µg/mL | > 16 µg/mL
Cc1c(Cc2ccccc2)c(Cl)nc2nc(N)c(C(N)=O)cc12 | 2 µg/mL (≈ 6.12 µM) | inactive | 4 µg/mL (≈ 12.2 µM) | 500 nM | 0.125 µg/mL (≈ 0.383 µM) | 107 nM | inactive | 4 µg/mL (≈ 12.2 µM) | 4 µg/mL (≈ 12.2 µM)
Cc1cc(C(F)(F)F)nc2nc(N)c(C(N)=O)cc12 | 0.5 µg/mL (≈ 1.85 µM) | inactive | 8 µg/mL (≈ 29.6 µM) | 500 nM | 0.25 µg/mL (≈ 0.925 µM) | 48 nM | inactive | > 16 µg/mL | 4 µg/mL (≈ 14.8 µM)
CC(C)c1cc2cc(C(N)=O)c(N)nc2nc1C(F)(F)F | 8 µg/mL (≈ 26.8 µM) | inactive | 16 µg/mL (≈ 53.6 µM) | 800 nM | 1 µg/mL (≈ 3.35 µM) | 152 nM | inactive | > 16 µg/mL | > 16 µg/mL
CN(CCO)c1c(Br)c(C(F)(F)F)nc2nc(N)c(C(N)=O)cc12 | 4 µg/mL (≈ 9.8 µM) | inactive | 8 µg/mL (≈ 19.6 µM) | 700 nM | 0.5 µg/mL (≈ 1.22 µM) | 57 nM | inactive | 8 µg/mL (≈ 19.6 µM) | > 16 µg/mL
NC(=O)c1cc2cc(Cc3ccccc3)c(C(F)(F)F)nc2nc1N | 4 µg/mL (≈ 11.6 µM) | inactive | > 16 µg/mL | 800 nM | 0.125 µg/mL (≈ 0.361 µM) | 141 nM | inactive | > 16 µg/mL | 16 µg/mL (≈ 46.2 µM)
